Data on 26 molecules can be found in ChEMBL document CHEMBL5154657, “Design, synthesis and biological evaluation of 1,5-disubstituted α-amino tetrazole derivatives as non-covalent inflammasome-caspase-1 complex inhibitors with potential application against immune and inflammatory disorders” (Eur J Med Chem, 2022).

The target in one data set is T1, Caspase-1 (Homo sapiens) (UniProt P29466).
T1 sequence (whole entry): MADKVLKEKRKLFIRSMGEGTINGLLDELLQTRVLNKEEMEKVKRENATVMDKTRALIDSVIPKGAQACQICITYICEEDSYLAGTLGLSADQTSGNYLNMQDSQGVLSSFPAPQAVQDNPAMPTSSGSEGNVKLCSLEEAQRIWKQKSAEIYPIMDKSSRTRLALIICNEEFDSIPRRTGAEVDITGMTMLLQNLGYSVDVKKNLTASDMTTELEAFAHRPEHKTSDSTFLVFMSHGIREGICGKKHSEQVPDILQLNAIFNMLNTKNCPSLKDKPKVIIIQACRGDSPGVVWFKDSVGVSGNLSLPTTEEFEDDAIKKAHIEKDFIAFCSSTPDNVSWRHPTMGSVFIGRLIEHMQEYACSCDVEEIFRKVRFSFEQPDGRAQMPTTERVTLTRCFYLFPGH
The data set can be described thus: Inhibition of caspase 1 (unknown origin) assessed as enzyme residual activity using YVAD-AFC as substrate at 100 uM by fluorescence analysis. The gist of the method:
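Caspase-1 cleavage of an AFC-labelled peptide substrate is monitored over time by fluorescence (Ex/Em 400/505 nm). Residual enzyme activity is expressed as % with 100 μM compound, relative to an untreated control.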

Another data set deals with T2, Caspase-1 (Homo sapiens, UniProt P29466).
T2 sequence (P29466 whole entry): T1 sequence (whole entry)
The data set is described as follows: Inhibition of caspase 1 (unknown origin) using YVAD-AFC as substrate by fluorescence analysis. The method, boiled down: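 Caspase-1 activity is followed as a time course of fluorescence from cleavage of an AFC-labelled peptide substrate (Ex/Em 400/505 nm). Compounds are tested as a 10-dose series with 3-fold serial dilution starting at 100 μM or 10 μM. IC50 is the concentration halving enzyme activity. Curves are fitted only when activity at the top concentration is below 60%.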

Data set [1] in a line: Inhibition of LPS-induced IL-1beta secretion in human U-937 cells measured after 24 hrs by ELISA. The class given is functional, cell-based. The note with it: U-937, 24 h. The gist of the method: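 U937 human histiocytic lymphoma cells, grown in RPMI 1640 with 10% FBS, differentiated into macrophages with […] for 24h. Compound given at graded concentrations, 10 μM down to 1 nM, together with LPS (1 μg/ml) for 24h. Supernatants frozen at −80 °C, then IL-1β measured by sandwich ELISA. IC50 taken from regression of % inhibition against log concentration.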
In general terms: ELISA stands for enzyme-linked immunosorbent assay.

The next data set deals with U-937. The data set can be described thus: Cytotoxicity against human U-937 cells assessed as reduction in cell viability at 10 to 100 nM after 48 hrs by MTT assay. Format: toxicity, cell-based. The following applies: u-937, 48 h, 0.1 µM, dose 10-100 nM. The method, boiled down:
(§1)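 Human histiocytic lymphoma U937 cells are grown in RPMI 1640 with 10% FBS, penicillin and streptomycin at 37 °C under 5% CO₂. They are seeded at 10000 cells/well and exposed to compound from 1 nM to 100 μM for 48 h, with matched DMSO-only solvent controls. MTT (0.1 mg) is added for 4 h at 37 °C, cells are lysed, and A595 is read. Viability is given as % of control, as the mean of three independent experiments.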
In general terms: Tetrazolium assays rely on reduction of a dye to a coloured formazan, in cell work by metabolically active cells.

The nature of data set [2]: Cytotoxicity against human U-937 cells assessed as reduction in cell viability at 100 uM after 48 hrs by MTT assay. Format: toxicity, cell-based. The note with it: read-out: INH. The method, boiled down: as §1
Data set [3] is described as follows: Inhibition of LPS-induced IL-1beta secretion in human U-937 cells preincubated for 4 hrs with LPS followed by compound treatment for overnight by ELISA. Format: functional, cell-based. The gist of the method: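 U937 cells in RPMI 1640 with 10% FBS, differentiated with […] for 24h. Primed with LPS (1 μg/ml) for 4h, then compound added at graded concentrations, 10 μM down to 1 nM, overnight. Supernatants stored at −80 °C, and human IL-1β measured by sandwich ELISA. IC50 from regression of % inhibition against log concentration.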

On to `O=C(O)CC(O)CNC(c1cccs1)c1nnnn1CCCC(=O)N1CCc2ccccc2C1` (stereo unspecified), for which, on Caspase-1 (Homo sapiens), the Activity was found to be 77.2%.
Still for that read-out and setting: the value for `O=C(O)C[C@@H](O)CN[C@H](c1ccccc1)c1nnnn1CCCC(=O)NCc1ccccc1` was 63.3%.
Still for that read-out and setting: in the case of `O=C(O)C[C@H](O)CN[C@@H](c1ccccc1)c1nnnn1CCCC(=O)NCc1ccccc1` it was 62.4%.
Same read-out and setting: in the case of `CC(C)(C)C(NCC(O)CC(=O)O)c1nnnn1CCCC(=O)N1CCc2ccccc2C1` (stereo unspecified) it was 61.9%.
For orientation: IC50 means the concentration at which inhibition is half-maximal. A higher IC50 goes with weaker potency. As for `CC(C)(C)CC(c1nnnn1CCCC(=O)N1CCc2ccccc2C1)N(Cc1ccc(F)cc1)CC(O)CC(=O)O` (stereo unspecified), at Caspase-1 (Homo sapiens), the Activity turned out to be 3.9%. At Caspase-1, this molecule registered an IC50 of 12.7 µM.
`O=C(O)C[C@H](O)CN[C@H](c1cccs1)c1nnnn1CCCC(=O)NCc1ccccc1`: the Activity on Caspase-1 (Homo sapiens) is 69.8%.
On the same count and under the same terms, in the case of `CC(C)(C)C[C@H](c1nnnn1CCCC(=O)N1CCc2ccccc2C1)N(Cc1ccccc1)CC(O)CC(=O)O` (stereo partly specified) it was 4.45%.
As for `O=C(O)CC(O)CNC(c1ccccc1)c1nnnn1CCCC(=O)N1CCc2ccccc2C1` (stereo unspecified), at Caspase-1 (Homo sapiens), the Activity stood at 48%. Besides, half-maximal inhibition on Caspase-1 (IC50) was put at 94.1 µM.
On to `CC(C)CC(NCC(O)CC(=O)O)c1nnnn1CCCC(=O)N1CCc2ccccc2C1` (stereo unspecified), for which the Activity at Caspase-1 (Homo sapiens) was 43.7%. The same molecule showed an IC50 on Caspase-1 of 79.4 µM.
`O=C(O)CC(O)CN[C@@H](c1cccs1)c1nnnn1CCCC(=O)N1CCc2ccccc2C1` (stereo partly specified): the Activity at Caspase-1 (Homo sapiens) was 29%.
As to `O=C(O)CC(O)CN[C@H](c1cccs1)c1nnnn1CCCC(=O)N1CCc2ccccc2C1` (stereo partly specified), the Activity at Caspase-1 (Homo sapiens) worked out at 37.2%.
On to `COc1cc2c(cc1OC)CN(C(=O)CCCn1nnnc1C(NCC(O)CC(=O)O)C1CC1)CC2` (stereo unspecified), for which the Activity on Caspase-1 (Homo sapiens) was 80.6%.
Consider `O=C(O)CC(O)CN[C@@H](c1ccccc1)c1nnnn1CCCC(=O)N1CCc2ccccc2C1` (stereo partly specified), for which the Activity at Caspase-1 (Homo sapiens) was 48.6%.
With `CC(C)(C)CC(c1nnnn1CCCC(=O)N1CCc2ccccc2C1)N(Cc1ccccc1)CC(O)CC(=O)O` (stereo unspecified), the Activity on Caspase-1 (Homo sapiens) came to 2.91%. On Caspase-1, this molecule returned an IC50 of 10.3 µM.
With `CC(C)C(NCC(O)CC(=O)O)c1nnnn1CCCC(=O)N1CCc2ccccc2C1` (stereo unspecified), on Caspase-1 (Homo sapiens), the Activity is 77.8%.
As to `COc1cc2c(cc1OC)CN(C(=O)CCCn1nnnc1C(NCC(O)CC(=O)O)C(C)(C)C)CC2` (stereo unspecified), the Activity on Caspase-1 (Homo sapiens) was 96.7%.
In the case of `CC(C)CC(c1nnnn1CCCC(=O)N1CCc2ccccc2C1)N(Cc1ccccc1)CC(O)CC(=O)[O-].[Na+]` (stereo unspecified), the values for the Activity on Caspase-1 (Homo sapiens) and with U-937 were 2.47% and “Non-Toxic”, respectively. The IC50 in data set [1] stood at 0.35 µM; in data set [3] it was 0.85 µM; on Caspase-1, 12.1 µM. Also, the cytotoxicity at 48 h, 100 µM in data set [2] came out at 50%.
Consider `O=C(O)CC(O)CN[C@@H](c1cccs1)c1nnnn1CCCC(=O)NCc1ccccc1` (stereo partly specified), for which the Activity on Caspase-1 (Homo sapiens) was 49.6%.
Take `CC(C)(C)C[C@@H](NCC(O)CC(=O)O)c1nnnn1CCCC(=O)N1CCc2ccccc2C1` (stereo partly specified): the Activity on Caspase-1 (Homo sapiens) was 9.71%.
On to `CC(C)CC(c1nnnn1CCCC(=O)N1CCc2ccccc2C1)N(Cc1ccc(F)cc1)CC(O)CC(=O)O` (stereo unspecified), for which the Activity on Caspase-1 (Homo sapiens) turned out to be 2.06%. For the same molecule, at Caspase-1, the IC50 was 20.7 µM.
For the molecule `CC(C)(C)CC(NCC(O)CC(=O)[O-])c1nnnn1CCCC(=O)N1CCc2ccccc2C1.[Na+]` (stereo unspecified), the results for the Activity at Caspase-1 (Homo sapiens) and in the data set on U-937 were 8.12% and “Non-Toxic”, respectively. Besides, the values for the IC50 (in data set [1]; at Caspase-1) were 50.1 µM and 15.1 µM, respectively. Further, in data set [2], the cytotoxicity at 48 h, 100 µM was 50%.
Regarding `O=C(O)CC(O)CN[C@H](c1ccccc1)c1nnnn1CCCC(=O)N1CCc2ccccc2C1` (stereo partly specified), the Activity on Caspase-1 (Homo sapiens) is 40.5%.
On to `O=C(O)CC(O)CNC(c1nnnn1CCCC(=O)N1CCc2ccccc2C1)C1CC1` (stereo unspecified), for which the Activity at Caspase-1 (Homo sapiens) was 90%.
As to `COc1cc2c(cc1OC)CN(C(=O)CCCn1nnnc1C(CC(C)(C)C)NCC(O)CC(=O)O)CC2` (stereo unspecified), on Caspase-1 (Homo sapiens), the Activity was 9.49%. In addition, on Caspase-1, the midpoint of inhibition, the IC50, lay at 14.6 µM.
With `CC(C)(C)CC(NCC(O)CC(=O)O)c1nnnn1CCCC(=O)NCc1ccccc1` (stereo unspecified), the Activity at Caspase-1 (Homo sapiens) came to 59.9%.
With `O=C(O)CC(O)CNC(c1nnnn1CCCC(=O)NCc1ccccc1)C1CC1` (stereo unspecified), on Caspase-1 (Homo sapiens), the Activity was 77.1%.
